Target: cGMP-specific 3',5'-cyclic phosphodiesterase (Homo sapiens, UniProt O76074)
Assay: Inhibition of full length recombinant human N-terminal GST-tagged PDE5A1 expressed in baculovirus infected sf9 cells at 100 nM using FAM-cyclic-3',5-GMP as substrate after 1 hr by fluorescence polarization assay relative to control
In short: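 Single-point test at 100 nM, reported as percent inhibition. Human PDE5 at 15 ng/mL with 100 nM FAM-cGMP in MOPS pH 7.5 buffer (MgCl2, EDTA, BSA, DTT), 1% DMSO final, 60 min at 25 °C. Binding agent added for 1 h, then fluorescence polarization read at […] nm.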

| SMILES | inhibition [%] |
| --- | --- |
| Cc1ccc([C@H]2c3[nH]c4ccccc4c3C[C@@H]3C(=O)N(C)CC(=O)N23)s1 | 40.2 |
| Cc1cc(C2c3[nH]c4ccccc4c3CCN2c2ccc(-c3ccccn3)cn2)sc1C (stereo unspecified) | 21.2 |
| CCc1ccc(C(=O)c2[nH]c3ccccc3c2CCNc2ncc(-c3ccc(OC)c(OC)c3)cn2)o1 | 29.1 |
| CCc1ccc(C2c3[nH]c4ccccc4c3CCN2c2ccc(-c3ccccn3)cn2)o1 (stereo unspecified) | 39.2 |
| CCc1ccc(C2c3[nH]c4ccccc4c3CCN2C(=O)/C=C/c2ccc(C(=O)OC)cc2)s1 (stereo unspecified) | 43.9 |
| Cc1cc(C(=O)c2[nH]c3ccccc3c2CCNc2ccc(-c3ccccn3)cn2)sc1C | 1.7 |
| CN1CC(=O)N2[C@@H](c3ccco3)c3[nH]c4ccccc4c3C[C@@H]2C1=O | 35.2 |
| CCNC(=O)N1[C@H](c2ccc(CC)s2)c2[nH]c3ccccc3c2C[C@@H]1C(=O)OC | 41.3 |
| CCc1ccc([C@@H]2c3[nH]c4ccccc4c3C[C@H]3C(=O)N(C)CC(=O)N23)o1 | 41.1 |
| Cc1ccc(C(=O)c2[nH]c3ccccc3c2CCNc2ccc(-c3ccccn3)cn2)o1 | 23.7 |
| Cc1ccc(C2c3[nH]c4ccccc4c3CCN2c2ccc(-c3ccccn3)cn2)s1 (stereo unspecified) | 38.1 |
| CCc1ccc(C(=O)c2[nH]c3ccccc3c2C[C@@H]2NC(=O)N(CC)C2=O)s1 | 27.3 |
| COc1cccc2cc(C(=O)c3[nH]c4ccccc4c3CCNc3ccc(-c4ccccn4)cn3)oc12 | 23.9 |
| Cc1ccc(C2c3[nH]c4ccccc4c3CCN2c2ccc(-c3ccccn3)cn2)o1 (stereo unspecified) | 23.2 |
| CCCCN1C(=O)[C@H]2Cc3c([nH]c4ccccc34)[C@H](c3ccc(CC)s3)N2C1=O | 37.9 |
| CN1CC(=O)N2[C@@H](c3ccc(Br)s3)c3[nH]c4ccccc4c3C[C@@H]2C1=O | 39.8 |
| Cc1ccc(C(=O)c2[nH]c3ccccc3c2CCNc2ccc(-c3ccccn3)cn2)s1 | 20.4 |
| CCc1ccc(C(=O)c2[nH]c3ccccc3c2C[C@H]2NC(=O)CN(C)C2=O)s1 | 21.1 |

| SMILES | inhibition [%] |
| --- | --- |
| CCc1ccc(C2c3[nH]c4ccccc4c3CCN2c2ncc(-c3ccc(OC)c(OC)c3)cn2)s1 (stereo unspecified) | 27.6 |
| c1ccc(-c2ccc(N3CCc4c([nH]c5ccccc45)C3c3cc4ccccc4o3)nc2)nc1 (stereo unspecified) | 15.2 |
| CCc1ccc(C(=O)c2[nH]c3ccccc3c2CCNc2ncc(-c3ccc(OC)c(OC)c3)cn2)s1 | 24.7 |
| CCc1ccc(C(=O)c2[nH]c3ccccc3c2C[C@H]2NC(=O)N(CC)C2=O)s1 | 11.1 |
| CN1CC(=O)N2[C@@H](c3sccc3Br)c3[nH]c4ccccc4c3C[C@@H]2C1=O | 41.6 |
| CCc1ccc([C@H]2c3[nH]c4ccccc4c3C[C@@H]3C(=O)N(C)CC(=O)N23)s1 | 38.8 |
| CN1CC(=O)N2[C@H](c3ccco3)c3[nH]c4ccccc4c3C[C@@H]2C1=O | 48.1 |
| O=C(c1cc2ccccc2o1)c1[nH]c2ccccc2c1CCNc1ccc(-c2ccccn2)cn1 | 17.7 |
| CCc1ccc([C@H]2c3[nH]c4ccccc4c3C[C@@H]3C(=O)N(C)CC(=O)N23)o1 | 39.1 |
| CCc1ccc(C(=O)c2[nH]c3ccccc3c2CCNc2ccc(-c3ccccn3)cn2)o1 | 16.1 |
| CCCc1ccc(C(=O)c2[nH]c3ccccc3c2CCNc2ccc(-c3ccccn3)cn2)s1 | 18.3 |
| CCCCN1C(=O)[C@@H]2Cc3c([nH]c4ccccc34)[C@H](c3ccc(CC)s3)N2C1=O | 35.9 |
| CCc1ccc(C2c3[nH]c4ccccc4c3CCN2C(=O)/C=C/c2cccc(Br)c2)s1 (stereo unspecified) | 33.7 |
| CCc1ccc(C(=O)c2[nH]c3ccccc3c2C[C@@H]2NC(=O)CN(C)C2=O)s1 | 23.3 |
| Cc1ccc([C@H]2c3[nH]c4ccccc4c3C[C@@H]3C(=O)N(C)CC(=O)N23)o1 | 40.5 |
| COc1cccc2cc(C3c4[nH]c5ccccc5c4CCN3c3ccc(-c4ccccn4)cn3)oc12 (stereo unspecified) | 17.5 |
| CCN1C(=O)[C@@H]2Cc3c([nH]c4ccccc34)[C@H](c3sccc3C)N2C1=O | 27.7 |
| CCCc1ccc(C2c3[nH]c4ccccc4c3CCN2c2ccc(-c3ccccn3)cn2)s1 (stereo unspecified) | 28 |

From ChEMBL document CHEMBL4265950, “Discovery of furyl/thienyl β-carboline derivatives as potent and selective PDE5 inhibitors with excellent vasorelaxant effect” (Eur J Med Chem, 2018)
